ChEMBL document CHEMBL3098104, “Design, synthesis and preliminary SAR studies of novel N-arylmethyl substituted piperidine-linked aniline derivatives as potent HIV-1 NNRTIs” (Bioorg Med Chem, 2014)

Columns and labels:
[1] = test system: Human immunodeficiency virus 2; experiment: Antiviral activity against HIV2 ROD infected in human MT4 cells assessed as inhibition of viral cytopathicity after 5 days by MTT assay; assay type: functional, organism-based; conditions: Human immunodeficiency virus 2, ISOLATE ROD, MT4, 120 h
In short: (§1)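 HIV-infected MT-4 cells were compared with mock-infected wells in triplicate. Exponentially growing cells were pelleted for 5 min at 1000 rpm and resuspended at 6 × 10^5 cells/ml. Compound was added at the start of infection from stocks at 10× final concentration. Viability was read by MTT five days post-infection. EC50 is the concentration giving 50% protection against virus-induced cytotoxicity, taken as the median of two or three parallel assays.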

[2] = Selectivity index, ratio of CC50 for human MT4 cells to EC50 for HIV1 3B infected in human MT4 cells; assay type: toxicity, cell-based; conditions: read-out: Ratio CC50/EC50
In short: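 MT-4 cells at 6 × 10^5 cells/ml, in triplicate wells, infected with HIV-1 IIIB or mock-infected. Compounds added from 10× stocks at the start of infection. MTT viability read on day 5. SI = CC50 (mock-infected cells) / EC50 (IIIB). Median of two or three parallel assays.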

[3] = Selectivity index, ratio of CC50 for human MT4 cells to EC50 for HIV1 RES056 harboring reverse transcriptase K103N/Y181C mutant infected in human MT4 cells; assay type: toxicity, cell-based; conditions: read-out: Ratio CC50/EC50
In short: (§2)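 MT-4 cells pelleted 5 min at 1000 rpm, resuspended at 6 × 10^5 cells/ml and plated. Compounds added from 10× stocks at the start, in triplicate wells, to HIV-infected and mock-infected cells in parallel. Viability read by MTT 5 days after infection. EC50 is 50% protection from virus-induced cytotoxicity. CC50 is 50% loss of viability in mock-infected cells. SI = CC50/EC50. Median of two or three parallel assays.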

[4] = Cytotoxicity against human MT4 cells assessed as cell viability after 5 days by MTT assay; assay type: cell-based
In short: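 Mock-infected MT-4 cells, from exponentially growing cultures pelleted and resuspended at 6 × 10^5 cells/ml, were run in triplicate wells alongside the infected series. Compound was added from 10× stocks at the start of the experiment. Viability was read by MTT after five days. CC50 is the concentration that lowers viability by 50%, taken as the median of two or three parallel assays.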

[5] = test system: Human immunodeficiency virus 1; experiment: Fold resistance, ratio of EC50 for HIV1 RES056 expressing K103N/Y181C mutant infected in human MT4 cells to EC50 for wild-type HIV1 3B infected in human MT4 cells; assay type: functional
In short: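 MTT protection assay in MT-4 cells run in parallel against the K103N/Y181C double mutant (RES056) and wild-type IIIB. Viability read 5 days after infection. Fold resistance = EC50 against the mutant divided by EC50 against IIIB. Median of two or three parallel assays.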

[6] = test system: Human immunodeficiency virus 1; experiment: Antiviral activity against HIV1 RES056 harboring reverse transcriptase K103N/Y181C mutant infected in human MT4 cells assessed as inhibition of viral cytopathicity after 5 days by MTT assay; assay type: functional, organism-based; conditions: Human immunodeficiency virus 1, RES056, MT4, 120 h; in short: as §2
[7] = test system: Human immunodeficiency virus 1; experiment: Antiviral activity against wild-type HIV1 3B infected in human MT4 cells assessed as inhibition of viral cytopathicity after 5 days by MTT assay; assay type: functional, organism-based; conditions: Human immunodeficiency virus 1, 3B, MT4, 120 h; in short: as §1
[8] = target: Human immunodeficiency virus type 1 reverse transcriptase (Human immunodeficiency virus 1, UniProt Q72547); experiment: Inhibition of wild-type HIV1 reverse transcriptase assessed as incorporation of biotin-labeled dUTP
In short: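 HIV-1 RT enzyme assay with poly(A)·oligo(dT)15 as template-primer. Incorporation of digoxigenin- and biotin-labeled dUTP into DNA was read colorimetrically with the peroxidase substrate ABTS.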

SMILES | EC50 [1] | selectivity ratio [2] | selectivity ratio [3] | CC50 at 120 h [4] | Ratio EC50 [5] | EC50 [6] | EC50 [7] | IC50 [8]
Cc1cc(C#N)cc(C)c1Oc1ccc([N+](=O)[O-])c(NC2CCN(Cc3ccc(CO)cc3)CC2)c1 | > 11 µM | 80 | < 1 | 11 µM | >80 | > 11 µM | 0.14 µM | –
Cc1cc(C#N)cc(C)c1Oc1ccc([N+](=O)[O-])c(NC2CCN(Cc3ccc(C(=O)O)cc3)CC2)c1 | > 30 µM | 159 | < 1 | 30 µM | >159 | > 30 µM | 0.19 µM | –
Cc1cc(C#N)cc(C)c1Oc1ccc([N+](=O)[O-])c(NC2CCN(Cc3ccc(S(C)(=O)=O)cc3)CC2)c1 | > 234 µM | > 10800 | – | > 234 µM | >10770 | > 234 µM | 0.022 µM | 0.36 µM
Cc1cc(C#N)cc(C)c1Oc1ccc([N+](=O)[O-])c(NC2CCN(Cc3ccc(C(N)=O)cc3)CC2)c1 | > 27 µM | 430 | < 1 | 27 µM | >430 | > 27 µM | 0.062 µM | –
Cc1cc(C#N)cc(C)c1Oc1ccc([N+](=O)[O-])c(NC2CCN(Cc3ccc(S(N)(=O)=O)cc3)CC2)c1 | > 23 µM | 782 | < 1 | 23 µM | >782 | > 23 µM | 0.029 µM | –
COC(=O)c1ccc(CN2CCC(Nc3cc(Oc4c(C)cc(C#N)cc4C)ccc3[N+](=O)[O-])CC2)cc1 | > 160 µM | ≥ 1210 | – | ≥ 160 µM | >1208 | > 160 µM | 0.13 µM | –
Cc1cc(C#N)cc(C)c1Oc1ccc([N+](=O)[O-])c(NC2CCN(Cc3ccccc3)CC2)c1 | > 2.8 µM | 4.4 | < 1 | 2.8 µM | >4.4 | > 2.8 µM | 0.63 µM | –
Cc1cc(C)c(Oc2ccc([N+](=O)[O-])c(NC3CCN(Cc4ccc([N+](=O)[O-])cc4)CC3)c2)c(C)c1 | > 147 µM | 70 | < 1 | 147 µM | >70 | > 147 µM | 2.1 µM | –
Cc1cc(C)c(Oc2ccc([N+](=O)[O-])c(NC3CCN(Cc4ccncc4)CC3)c2)c(C)c1 | > 21 µM | 258 | < 1 | 21 µM | >258 | > 21 µM | 0.082 µM | –
CC(=O)c1ccc(CN2CCC(Nc3cc(Oc4c(C)cc(C)cc4C)ccc3[N+](=O)[O-])CC2)cc1 | > 138 µM | 1310 | < 1 | 138 µM | >1312 | > 138 µM | 0.11 µM | –
Cc1cc(C)c(Oc2ccc([N+](=O)[O-])c(NC3CCN(Cc4ccc(CO)cc4)CC3)c2)c(C)c1 | > 25 µM | 255 | < 1 | 25 µM | >255 | > 25 µM | 0.096 µM | –
Cc1cc(C)c(Oc2ccc([N+](=O)[O-])c(NC3CCN(Cc4ccc(C(=O)O)cc4)CC3)c2)c(C)c1 | > 35 µM | 161 | < 1 | 35 µM | >161 | > 35 µM | 0.22 µM | –
Cc1cc(C)c(Oc2ccc([N+](=O)[O-])c(NC3CCN(Cc4ccc(S(C)(=O)=O)cc4)CC3)c2)c(C)c1 | > 158 µM | 5900 | < 1 | 158 µM | >5895 | > 158 µM | 0.027 µM | –
Cc1cc(C)c(Oc2ccc([N+](=O)[O-])c(NC3CCN(Cc4ccc(C(N)=O)cc4)CC3)c2)c(C)c1 | > 27 µM | 457 | < 1 | 27 µM | >457 | > 27 µM | 0.059 µM | –
Cc1cc(C)c(Oc2ccc([N+](=O)[O-])c(NC3CCN(Cc4ccc(S(N)(=O)=O)cc4)CC3)c2)c(C)c1 | > 22 µM | 615 | < 1 | 22 µM | >615 | > 22 µM | 0.036 µM | –
COC(=O)c1ccc(CN2CCC(Nc3cc(Oc4c(C)cc(C)cc4C)ccc3[N+](=O)[O-])CC2)cc1 | > 248 µM | > 246 | – | > 248 µM | >246 | > 248 µM | 1 µM | –
Cc1cc(C)c(Oc2ccc([N+](=O)[O-])c(NC3CCN(Cc4ccccc4)CC3)c2)c(C)c1 | > 25 µM | 37 | < 1 | 25 µM | >37 | > 25 µM | 0.66 µM | –
CC(=O)Nc1ccc(Oc2c(C)cc(C#N)cc2C)cc1NC1CCN(Cc2ccc(S(N)(=O)=O)cc2)CC1 | > 228 µM | – | – | > 228 µM | – | – | > 228 µM | –
Cc1cc(C#N)cc(C)c1Oc1ccc(N)c(NC2CCN(Cc3ccc(S(N)(=O)=O)cc3)CC2)c1.Cl | > 22 µM | 505 | 4.4 | 22 µM | 114 | 4.8 µM | 0.043 µM | –
Cc1cc(C#N)cc(C)c1Oc1ccc([N+](=O)[O-])c(NC2CCN(Cc3ccc([N+](=O)[O-])cc3)CC2)c1 | > 182 µM | 269 | < 1 | 182 µM | >269 | > 182 µM | 0.67 µM | –
Cc1cc(C#N)cc(C)c1Oc1ccc([N+](=O)[O-])c(NC2CCN(Cc3ccncc3)CC2)c1 | > 19 µM | 336 | < 1 | 19 µM | >336 | > 19 µM | 0.056 µM | –
CC(=O)c1ccc(CN2CCC(Nc3cc(Oc4c(C)cc(C#N)cc4C)ccc3[N+](=O)[O-])CC2)cc1 | > 251 µM | > 1630 | – | > 251 µM | >1630 | > 251 µM | 0.15 µM | –
CC(C)Nc1cccnc1N1CCN(C(=O)c2cc3cc(NS(C)(=O)=O)ccc3[nH]2)CC1 [DELAVIRDINE] | – | > 277 | – | > 36 µM | >277 | > 36 µM | – | –
O=c1[nH]cnc2c1ncn2[C@H]1CC[C@@H](CO)O1 [DIDANOSINE] | 18 µM | > 11 | > 12 | > 212 µM | – | – | 19 µM | –
O=C1Nc2ccc(Cl)cc2[C@@](C#CC2CC2)(C(F)(F)F)O1 [EFAVIRENZ] | – | > 855 | > 12 | > 6.3 µM | 70 | – | 0.0074 µM | –
Cc1cn([C@H]2C[C@H](N=[N+]=[N-])[C@@H](CO)O2)c(=O)[nH]c1=O [ZIDOVUDINE] | 0.0057 µM | > 13100 | > 12600 | > 94 µM | – | 0.0074 µM | 0.0072 µM | –
